The source made the active and inactive calls.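 How the source made its calls, unless noted: active means GFP response above 150% of the DMSO level; inconclusive means fewer than 70 events counted for a yeast strain; inactive means the rest.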
Key:
[1] = RPL19A-GFP modulators, yeast TOR pathway, confirmation, cell-based, S. cerevisiae, flow cytometry, cherry picks, mother/daughter gates (AID 2270;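 active means GFP response below 50% of the DMSO control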); settings: S. cerevisiae RPL19A-GFP strain, 3 h, at 10 µM, stronger effect = lower value, 100 = same GFP as DMSO wells
[2] = LAP4-GFP expression modulators in yeast, confirmation, cell-based, cherry picks, flow cytometry, mother/daughter gates (AID 2271;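 active means GFP response above 150% of the DMSO control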;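 further: ratio of sample to DMSO plate mean so 100% equals DMSO level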); settings: S. cerevisiae LAP4-GFP strain, 3 h, at 10 µM, stronger effect = higher value, 100 means same as DMSO control
In short: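 Material: Alexa Fluor 633-labelled Saccharomyces cerevisiae GFP-fusion strain, single-plex | Amount: Yeast cells seeded at OD600 of 0.2 | Buffer or medium: SC growth medium | Schedule: 3 h exposure, 30 °C | Measured by: HT flow cytometry, GFP fluorescence channel | Evaluation: % GFP response vs DMSO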

[3] = modulators of MEP2-GFP levels in yeast, confirmation, S. cerevisiae, flow cytometry GFP, cherry picks (AID 2272;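 active means GFP response above 150% of the DMSO control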;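 further: ratio of well signal to plate DMSO mean so 100% equals DMSO level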); settings: S. cerevisiae MEP2-GFP strain, 3 h, at 10 µM, stronger effect = higher value
[4] = AGP1-GFP expression modulators, hit retest, confirmation, cell-based, flow cytometry, S. cerevisiae, cherry picks (AID 2273);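 further: median GFP channel fluorescence over the whole cell population gate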; settings: S. cerevisiae AGP1-GFP strain, 3 h, at 10 µM
[5] = modulators of CIT2-GFP expression in yeast, confirmation, S. cerevisiae, GFP fusion, cherry picks, mother/daughter gates (AID 2274); settings: S. cerevisiae CIT2-GFP strain, flow cytometry, 3 h, at 10 µM, stronger effect = higher value
[6] = measured here: daughter cell gate
[7] = measured here: mother cell gate
[8] = measured here: daughter cell gate response
[9] = measured here: mother cell gate response

Row | SMILES | GFP response vs DMSO [1] | GFP response vs DMSO [1, 6] [%] | GFP response vs DMSO [1, 7] [%] | GFP response relative to DMSO [2] | GFP response relative to DMSO [2, 8] [%] | GFP response relative to DMSO [2, 9] [%] | GFP response vs DMSO [3] | GFP response, % of DMSO [4] | GFP response, % of DMSO [5] | GFP response, % of DMSO [5, 6] [%] | GFP response, % of DMSO [5, 7] [%]
1 | CC(=O)c1ccc2c3c(cccc13)C(=O)N(c1c(C)nn(C)c1C)C2=O | 100% (inactive) | 100 | 101 | 97.7% (inactive) | 97.9 | 97.5 | 102% (inactive) | 100% (inactive) | 96.4% (inactive) | 98.3 | 96.8
2 | CCCCCCNC(=O)c1c(O)c2cccc3c2n(c1=O)CCC3 | 100% (inactive) | 101 | 100 | 97.9% (inactive) | 97.6 | 95.1 | 107% (inactive) | 96.8% (inactive) | 96.9% (inactive) | 97.2 | 96.1
3 | COC(=O)NC1CCC(CC2CCC(NC(=O)OC)CC2)CC1 (configuration not stated) | 99% (inactive) | 98.9 | 99.4 | 92.8% (inactive) | 92.8 | 92.9 | 100% (inactive) | 94.7% (inactive) | 103% (inactive) | 105 | 103
4 | Cc1ccc(-c2csc(NC(=O)c3ccno3)n2)cc1 | 99% (inactive) | 98.4 | 96.5 | 103% (inactive) | 99.1 | 106 | 99% (inactive) | 95.1% (inactive) | 100% (inactive) | 99.2 | 99.3
5 | Cc1cc(O)c(C(=O)/C=C/c2ccc(Cl)cc2)c(=O)o1 | 97.2% (inactive) | 101 | 95.5 | 180% (active) | 156 | 180 | 110% (inactive) | 99.7% (inactive) | 95% (inactive) | 104 | 86.3
6 | COc1ccc(C(=O)/C=C/c2ccccc2C(F)(F)F)cc1 | 100% (inactive) | 99.1 | 99.5 | 99.2% (inactive) | 99.2 | 98.3 | 100% (inactive) | 99.7% (inactive) | 107% (inactive) | 106 | 107
7 | CCC(=O)Nc1ccc(NC(=O)c2oc3ccccc3c2C)cc1 | 101% (inactive) | 95 | 96.3 | 99.8% (inactive) | 100 | 101 | 102% (inactive) | 93.9% (inactive) | 103% (inactive) | 99.7 | 102
8 | O=C(NCCO)c1c(O)c2cccc3c2n(c1=O)CC3 | 99.3% (inactive) | 99.2 | 99.4 | 92.6% (inactive) | 94.1 | 94.2 | 97.8% (inactive) | 101% (inactive) | 97.8% (inactive) | 96.5 | 96.6
9 | Cc1ccc(N2C3=C(C(=O)CC(C)(C)C3)C(c3cn(C)nc3C)C3=C2CC(C)(C)CC3=O)cc1 | 105% (inactive) | 102 | 104 | 119% (inactive) | 122 | 117 | 131% (inactive) | 103% (inactive) | 134% (inactive) | 132 | 132
10 | COc1ccc(/C=C/C(=O)c2ccccc2O)cc1 | 96.8% (inactive) | 96.7 | 98.8 | 102% (inactive) | 99.3 | 99.5 | 102% (inactive) | 102% (inactive) | 99.3% (inactive) | 100 | 98
11 | O=C(Nc1nnc(-c2ccc(F)cc2)o1)c1cccc([N+](=O)[O-])c1 | 102% (inactive) | 97 | 101 | 157% (active) | 169 | 152 | 110% (inactive) | 97% (inactive) | 101% (inactive) | 103 | 99.3
12 | CCOC(=O)c1sc(NC(=O)c2ccco2)nc1-c1ccccc1 | 97.8% (inactive) | 96.4 | 96.7 | 96.5% (inactive) | 94.4 | 98.4 | 103% (inactive) | 100% (inactive) | 98.6% (inactive) | 97.6 | 99.3
13 | O=C(Nc1cccc(C(F)(F)F)c1)Oc1ccc(Cl)c2cccnc12 | 98% (inactive) | 97.6 | 98.2 | 110% (inactive) | 108 | 111 | 103% (inactive) | 99.3% (inactive) | 108% (inactive) | 110 | 107
14 | Cc1nn2c(N3CCN(C(=O)c4ccco4)CC3)cc(C(C)(C)C)nc2c1-c1ccccc1 | 98.2% (inactive) | 97.6 | 98.9 | 92.8% (inactive) | 94.4 | 92.9 | 100% (inactive) | 97.6% (inactive) | 95.5% (inactive) | 97.2 | 95
15 | O=C(NNC(=O)C1CCCCC1)C(=O)NC1CCCCC1 | 99.1% (inactive) | 99.8 | 99.3 | 98.8% (inactive) | 97.9 | 97.5 | 112% (inactive) | 104% (inactive) | 104% (inactive) | 102 | 104
16 | COCc1nnc(NC(=O)c2ccc(S(=O)(=O)N(C)c3ccccc3)cc2)o1 | 96.8% (inactive) | 96.6 | 97.1 | 101% (inactive) | 99.2 | 98.3 | 100% (inactive) | 92.5% (inactive) | 96.9% (inactive) | 97.2 | 97.3
17 | Cc1[nH]n(-c2ccccc2)c(=O)c1/C=N/Nc1nncc(-c2ccccc2)n1 | 88.1% (inactive) | 85.8 | 88.9 | 149% (inactive) | 137 | 151 | 108% (inactive) | 110% (inactive) | 86% (inactive) | 84.1 | 83.8
18 | COC(=O)Nc1c(-c2ccccc2)nc2ccccn12 | 99.4% (inactive) | 98.1 | 98.9 | 107% (inactive) | 106 | 105 | 98.3% (inactive) | 93.7% (inactive) | 101% (inactive) | 99.1 | 101
19 | COC(=O)c1ccccc1OCC(=O)NC1CCCCC1 | 88.9% (inactive) | 83.8 | 92.2 | 135% (inactive) | 126 | 145 | 89.9% (inactive) | 91.7% (inactive) | 84.1% (inactive) | 80.7 | 85.5
20 | CSc1ccc(-c2cc(=O)c3ccccc3o2)cc1 | 92% (inactive) | 89.3 | 92.5 | 117% (inactive) | 110 | 118 | 95.2% (inactive) | 90.5% (inactive) | 84.7% (inactive) | 81.6 | 84.8
21 | O=C(OCCCOC(=O)c1ccc(Br)o1)c1ccc(Br)o1 | 98.2% (inactive) | 95.3 | 98 | 108% (inactive) | 108 | 109 | 103% (inactive) | 102% (inactive) | 97.2% (inactive) | 97.6 | 97.1
22 | c1ccc(-c2n[nH]c3ccccc23)cc1 | 98.4% (inactive) | 97.1 | 97.6 | 101% (inactive) | 101 | 98.3 | 96.2% (inactive) | 92.1% (inactive) | 96.9% (inactive) | 97.2 | 97.3
23 | COc1ccc(C2N(c3ccc(Cl)cc3)N=C(C(C)=O)N(C)N2C(C)=O)cc1 (configuration not stated) | 100% (inactive) | 99.6 | 100 | 104% (inactive) | 101 | 103 | 101% (inactive) | 101% (inactive) | 106% (inactive) | 106 | 106
24 | COc1ccc(Cl)cc1C(Nc1cccnc1)c1ccc2cccnc2c1O (configuration not stated) | 97% (inactive) | 98.8 | 95.2 | 121% (inactive) | 109 | 127 | 116% (inactive) | 97.1% (inactive) | 109% (inactive) | 115 | 101
25 | O=C(C1CCN(Cc2nc(Cc3cccc(F)c3)no2)CC1)N1CCOCC1 | 99.5% (inactive) | 99 | 99.8 | 96.2% (inactive) | 100 | 97.2 | 100% (inactive) | 103% (inactive) | 100% (inactive) | 99.7 | 102
26 | O=C(Nc1ccccc1)c1c(F)cccc1F | 103% (inactive) | 103 | 103 | 97% (inactive) | 97.5 | 96.2 | 105% (inactive) | 102% (inactive) | 106% (inactive) | 103 | 107
27 | COc1ccc(-c2ccc(CCC(=O)O)o2)cc1 | 97% (inactive) | 95.1 | 96.1 | 126% (inactive) | 122 | 126 | 102% (inactive) | 86.3% (inactive) | 101% (inactive) | 97.2 | 101

— PubChem BioAssay
